pEC50: −log10 of the molar value.
Columns and labels:
[1] = target: T1, Poly(ADP-ribose) glycohydrolase (Homo sapiens, UniProt Q86W56); assay: Inhibition of human full length PARG using Bt-NAD ribosylated PARP1 substrate after 10 mins by TR-FRET assay
[2] = target: T1, Poly(ADP-ribose) glycohydrolase; assay: Inhibition of PARG in human HeLa cells assessed as induction of MMS-induced PAR chains preincubated for 1 hr followed by MMS addition and measured after 1 hr by Alexofluor 488-conjugated secondary antibody and Hoechst 33342 staining based assay; format: cell-based
Procedure, shortened: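 Acute (1 h) cell-based proof-of-mechanism assay measuring persistence of PAR chains, i.e. blockade of PARG-mediated PAR degradation, across a dose range. EC50 values are means of at least 4 independent measurements, with standard deviations.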

[3] = Clearance in human liver microsomes

T1 sequence (Q86W56 whole entry): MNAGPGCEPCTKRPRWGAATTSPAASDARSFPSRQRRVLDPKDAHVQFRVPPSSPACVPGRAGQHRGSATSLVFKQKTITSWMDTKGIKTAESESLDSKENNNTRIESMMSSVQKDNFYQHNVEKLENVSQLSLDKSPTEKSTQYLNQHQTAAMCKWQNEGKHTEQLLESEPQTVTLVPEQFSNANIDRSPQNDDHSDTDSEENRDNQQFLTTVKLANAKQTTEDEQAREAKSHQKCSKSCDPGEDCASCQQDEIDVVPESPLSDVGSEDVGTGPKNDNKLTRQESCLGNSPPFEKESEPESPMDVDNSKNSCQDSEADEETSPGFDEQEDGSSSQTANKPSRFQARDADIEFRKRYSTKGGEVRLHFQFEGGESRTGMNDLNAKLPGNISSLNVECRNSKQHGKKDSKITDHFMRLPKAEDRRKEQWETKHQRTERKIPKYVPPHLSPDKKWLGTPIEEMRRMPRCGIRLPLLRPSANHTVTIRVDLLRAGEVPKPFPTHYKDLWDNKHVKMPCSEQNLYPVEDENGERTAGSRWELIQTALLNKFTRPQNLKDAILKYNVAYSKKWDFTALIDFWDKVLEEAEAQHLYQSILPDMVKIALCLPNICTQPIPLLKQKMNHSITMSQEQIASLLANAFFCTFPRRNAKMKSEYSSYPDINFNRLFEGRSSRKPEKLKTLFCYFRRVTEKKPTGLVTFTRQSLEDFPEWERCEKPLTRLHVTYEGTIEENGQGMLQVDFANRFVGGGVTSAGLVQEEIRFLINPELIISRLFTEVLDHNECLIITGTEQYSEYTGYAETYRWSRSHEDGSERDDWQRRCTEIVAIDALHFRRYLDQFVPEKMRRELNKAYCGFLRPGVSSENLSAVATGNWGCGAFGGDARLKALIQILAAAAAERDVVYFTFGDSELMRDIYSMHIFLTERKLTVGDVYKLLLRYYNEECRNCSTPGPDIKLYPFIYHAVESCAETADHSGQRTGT

Structure (SMILES) | pEC50 [1] | pEC50 [2] | microsomal CLint [3]
CCNS(=O)(=O)c1ccc2c(c1)C(=O)c1ccccc1C2=O | 3.96 |  | 
Cn1c(=O)c2cc(S(=O)(=O)NC3CC3)ccc2n(C)c1=O | 4.96 |  | 
Cc1cc(Cn2c(=O)c3cc(S(=O)(=O)NC4(C)CC4)ccc3n(C)c2=O)no1 | 5.28 |  | 
Cc1nc(Cn2c(=O)c3cc(S(=O)(=O)NC4(C)CC4)ccc3n(C)c2=O)cs1 | 5.00 |  | 
Cn1c(=O)n(CC2CCCCC2)c(=O)c2cc(S(=O)(=O)NC3(C)CC3)ccc21 | < 3.82 |  | 
Cn1cncc1Cn1c(=O)c2cc(S(=O)(=O)NC3(C)CC3)ccc2n(C)c1=O | 5.48 |  | 
Cn1c(=O)n(Cc2ccoc2)c(=O)c2cc(S(=O)(=O)NC3(C)CC3)ccc21 | 5.22 |  | 
Cn1c(=O)n(Cc2ccncc2)c(=O)c2cc(S(=O)(=O)NC3(C)CC3)ccc21 | 5.10 |  | 
Cn1c(=O)n(-c2ccccc2)c(=O)c2cc(S(=O)(=O)NC3(C)CC3)ccc21 | 4.64 |  | 
CCNS(=O)(=O)c1ccc2c(c1)c(=O)n(CC)c(=O)n2CC | 3.85 |  | 
CCC(C)(C)NS(=O)(=O)c1ccc2c(c1)C(=O)c1ccccc1C2=O | 4.31 |  | 
CNS(=O)(=O)c1ccc2c(c1)C(=O)c1ccccc1C2=O | < 4.52 |  | 
O=C1c2ccccc2C(=O)c2cc(S(=O)(=O)NCC3CC3)ccc21 | 4.62 |  | 
Cn1c(=O)n(Cc2cocn2)c(=O)c2cc(S(=O)(=O)NC3(C)CC3)ccc21 | 4.68 |  | 
NC(=O)CNS(=O)(=O)c1ccc2c(c1)C(=O)c1ccccc1C2=O | < 3.82 |  | 
CCNS(=O)(=O)c1ccc2c(c1)c(=O)n(C)c(=O)n2C | < 3.82 |  | 
Cn1c(=O)[nH]c2ccc(S(=O)(=O)NC3(C)CC3)cc2c1=O | 5.40 | 5.09 | 
COCC(C)(C)NS(=O)(=O)c1ccc2c(c1)C(=O)c1ccccc1C2=O | < 3.82 |  | 
Cc1nc(-c2ccccc2)c(Cn2c(=O)c3cc(S(=O)(=O)NC4(C)CC4)ccc3n(C)c2=O)s1 | 4.92 |  | 
CCn1c(=O)c2cc(S(=O)(=O)NC3(C)CC3)ccc2n(C)c1=O | 5.40 |  | 
Cn1c(=O)c2cc(S(=O)(=O)NC3(C)CC3)ccc2n(Cc2ccccn2)c1=O | 5.24 |  | 

Structure (SMILES) | pEC50 [1] | pEC50 [2] | microsomal CLint [3]
COCCNS(=O)(=O)c1ccc2c(c1)C(=O)c1ccccc1C2=O | < 3.82 |  | 
O=C1c2ccccc2C(=O)c2cc(S(=O)(=O)NC3CC3)ccc21 | 4.89 | 4.66 | 
Cc1noc(Cn2c(=O)c3cc(S(=O)(=O)NC4(C)CC4)ccc3n(C)c2=O)n1 | 5.30 |  | 
CCn1c(=O)n(Cc2cnn(C)c2)c(=O)c2cc(S(=O)(=O)NC3(C)CC3)ccc21 |  |  | 35 µL/min/mg
Cn1c(=O)c2cc(S(=O)(=O)NC3(C#N)CC3)ccc2n(C)c1=O | 5.30 | 4.85 | 
Cn1c(=O)n(Cc2ccccn2)c(=O)c2cc(S(=O)(=O)NC3(C)CC3)ccc21 | 4.80 |  | 
N#CCCNS(=O)(=O)c1ccc2c(c1)C(=O)c1ccccc1C2=O | 4.06 |  | 
Cn1c(=O)c2cc(S(=O)(=O)NC(C)(C)C)ccc2n(C)c1=O | 3.96 |  | 
O=C1c2ccccc2C(=O)c2cc(S(=O)(=O)NCCO)ccc21 | < 3.82 |  | 
Cn1ccc(Cn2c(=O)c3cc(S(=O)(=O)NC4(C)CC4)ccc3n(C)c2=O)n1 | 4.92 |  | 
O=c1[nH]c2ccc(S(=O)(=O)NC3CC3)cc2c2ccccc12 | 4.30 |  | 
Cn1nccc1Cn1c(=O)c2cc(S(=O)(=O)NC3(C)CC3)ccc2n(C)c1=O | 5.39 |  | 
Cn1c(=O)n(CC2CC2)c(=O)c2cc(S(=O)(=O)NC3(C)CC3)ccc21 | 5.34 |  | 
Cn1c(=O)n(Cc2ccccc2)c(=O)c2cc(S(=O)(=O)NC3(C)CC3)ccc21 | 4.59 |  | 
NC(=O)CCNS(=O)(=O)c1ccc2c(c1)C(=O)c1ccccc1C2=O | < 3.82 |  | 
O=C1c2ccccc2C(=O)c2cc(S(=O)(=O)NC3CCC3)ccc21 | < 4.30 |  | 
Cn1c(=O)n(Cc2cnc[nH]2)c(=O)c2cc(S(=O)(=O)NC3(C)CC3)ccc21 | 5.40 |  | 
Cn1c(=O)n(Cc2ccsc2)c(=O)c2cc(S(=O)(=O)NC3(C)CC3)ccc21 | 4.70 |  | 
CC1(NS(=O)(=O)c2ccc3c(c2)C(=O)c2ccccc2C3=O)CC1 | 5.22 | 5.18 | 
Cn1c(=O)n(CC2COC2)c(=O)c2cc(S(=O)(=O)NC3(C)CC3)ccc21 | 5.15 |  | 
Cn1c(=O)n(Cc2nccs2)c(=O)c2cc(S(=O)(=O)NC3(C)CC3)ccc21 | 4.89 |  | 

The remaining lines, values ahead:

pEC50 [1] | pEC50 [2] | microsomal CLint [3] | Structure (SMILES)
5.55 | 5.05 |  | Cn1c(=O)c2cc(S(=O)(=O)NC3(C)CC3)ccc2n(CC#N)c1=O
5.49 |  |  | Cc1cc(Cn2c(=O)c3cc(S(=O)(=O)NC4(C)CC4)ccc3n(C)c2=O)[nH]n1
7.26 | 7.31 | 80 µL/min/mg | Cc1cc(Cn2c(=O)c3cc(S(=O)(=O)NC4(C)CC4)ccc3n(CC3CC3)c2=O)on1
6.32 |  |  | Cc1ncc(Cn2c(=O)c3cc(S(=O)(=O)NC4(C)CC4)ccc3n(C)c2=O)s1
6.42 |  |  | Cc1cc(Cn2c(=O)n(C)c(=O)c3cc(S(=O)(=O)NC4(C)CC4)ccc32)n(C)n1
5.48 | 4.72 |  | N#CC1(NS(=O)(=O)c2ccc3c(c2)C(=O)c2ccccc2C3=O)CC1
6.32 |  |  | Cn1c(=O)n(Cc2cnc(N)s2)c(=O)c2cc(S(=O)(=O)NC3(C)CC3)ccc21
6.48 | 6.92 | 26 µL/min/mg | CCn1c(=O)n(Cc2cc(C)no2)c(=O)c2cc(S(=O)(=O)NC3(C)CC3)ccc21
6.04 |  |  | Cc1nc(C)c(Cn2c(=O)c3cc(S(=O)(=O)NC4(C)CC4)ccc3n(C)c2=O)s1
5.96 | 5.21 |  | COCCn1c(=O)n(C)c(=O)c2cc(S(=O)(=O)NC3(C)CC3)ccc21
6.21 |  |  | Cc1noc(C)c1Cn1c(=O)c2cc(S(=O)(=O)NC3(C)CC3)ccc2n(C)c1=O
6.35 |  |  | CCn1cc(Cn2c(=O)c3cc(S(=O)(=O)NC4(C)CC4)ccc3n(C)c2=O)cn1
5.49 |  |  | COc1ccccc1Cn1c(=O)n(C)c(=O)c2cc(S(=O)(=O)NC3(C)CC3)ccc21
8.32 | 8.04 | 140 µL/min/mg | Cc1ncc(Cn2c(=O)c3cc(S(=O)(=O)NC4(C)CC4)ccc3n(Cc3sc(C)nc3C)c2=O)s1
6.28 |  |  | Cn1c(=O)c2cc(S(=O)(=O)NC3(C)CC3)ccc2n(Cc2ccc(F)cc2)c1=O
5.92 |  |  | Cn1c(=O)n(Cc2ccno2)c(=O)c2cc(S(=O)(=O)NC3(C)CC3)ccc21
5.52 |  |  | C#CCn1c(=O)c2cc(S(=O)(=O)NC3(C)CC3)ccc2n(C)c1=O
5.82 | 5.96 |  | CCn1c(=O)c2cc(S(=O)(=O)NC3(C)CC3)ccc2n(CC)c1=O
5.64 |  |  | Cn1c(=O)n(Cc2ccns2)c(=O)c2cc(S(=O)(=O)NC3(C)CC3)ccc21
6.35 |  |  | COc1ccc(Cn2c(=O)n(C)c(=O)c3cc(S(=O)(=O)NC4(C)CC4)ccc32)cc1
5.89 | 5.44 |  | CCn1c(=O)n(C)c(=O)c2cc(S(=O)(=O)NC3(C)CC3)ccc21
5.80 |  |  | Cn1c(=O)c2cc(S(=O)(=O)NC3(C)CC3)ccc2n(Cc2cccc(F)c2)c1=O
6.33 |  |  | Cc1nnc(Cn2c(=O)c3cc(S(=O)(=O)NC4(C)CC4)ccc3n(C)c2=O)s1
5.52 |  |  | Cn1nnnc1Cn1c(=O)c2cc(S(=O)(=O)NC3(C)CC3)ccc2n(C)c1=O
5.62 |  |  | Cn1c(=O)c2cc(S(=O)(=O)NC3(C)CC3)ccc2n(Cc2ccncc2)c1=O

pEC50 [1] | pEC50 [2] | microsomal CLint [3] | Structure (SMILES)
6.25 | 5.57 |  | Cn1c(=O)c2cc(S(=O)(=O)NC3(C)CC3)ccc2n(CC2CCCCC2)c1=O
6.15 | 6.60 |  | C#CCn1c(=O)n(C)c(=O)c2cc(S(=O)(=O)NC3(C)CC3)ccc21
6.42 |  |  | Cn1c(=O)n(Cc2cn[nH]c2)c(=O)c2cc(S(=O)(=O)NC3(C)CC3)ccc21
5.70 | 5.19 |  | CN(C)CCn1c(=O)n(C)c(=O)c2cc(S(=O)(=O)NC3(C)CC3)ccc21
5.85 |  |  | Cn1c(=O)c2cc(S(=O)(=O)NC3(C)CC3)ccc2n(Cc2ccccc2F)c1=O
5.60 |  |  | Cn1c(=O)n(Cc2cccnc2)c(=O)c2cc(S(=O)(=O)NC3(C)CC3)ccc21
5.89 |  |  | Cn1c(=O)c2cc(S(=O)(=O)NC3(C)CC3)ccc2n(Cc2cccnc2)c1=O
5.80 |  |  | Cn1c(=O)n(CC(=O)c2ccccc2)c(=O)c2cc(S(=O)(=O)NC3(C)CC3)ccc21
5.74 | 5.25 |  | CCn1c(=O)c2cc(S(=O)(=O)NC3(C#N)CC3)ccc2n(CC)c1=O
5.89 | 5.64 |  | Cn1c(=O)c2cc(S(=O)(=O)NC3(C)CC3)ccc2n(Cc2ccccc2)c1=O
5.57 |  |  | Cn1c(=O)n(Cc2csnn2)c(=O)c2cc(S(=O)(=O)NC3(C)CC3)ccc21
5.92 |  |  | Cn1c(=O)n(Cc2cncs2)c(=O)c2cc(S(=O)(=O)NC3(C)CC3)ccc21
6.11 |  |  | Cc1oncc1Cn1c(=O)c2cc(S(=O)(=O)NC3(C)CC3)ccc2n(C)c1=O
5.92 |  |  | Cn1nccc1Cn1c(=O)n(C)c(=O)c2cc(S(=O)(=O)NC3(C)CC3)ccc21
5.77 |  |  | Cn1c(=O)n(CC(=O)c2ccncc2)c(=O)c2cc(S(=O)(=O)NC3(C)CC3)ccc21
5.74 |  |  | Cc1nnc(Cn2c(=O)c3cc(S(=O)(=O)NC4(C)CC4)ccc3n(C)c2=O)o1
6.43 |  |  | Cn1c(=O)n(Cc2cnn(CC#N)c2)c(=O)c2cc(S(=O)(=O)NC3(C)CC3)ccc21
5.68 |  |  | Cc1nonc1Cn1c(=O)c2cc(S(=O)(=O)NC3(C)CC3)ccc2n(C)c1=O
6.06 |  |  | Cc1nnsc1Cn1c(=O)c2cc(S(=O)(=O)NC3(C)CC3)ccc2n(C)c1=O
5.51 |  |  | Cn1cnnc1Cn1c(=O)c2cc(S(=O)(=O)NC3(C)CC3)ccc2n(C)c1=O
6.74 |  |  | Cc1nc(C)c(Cn2c(=O)n(C)c(=O)c3cc(S(=O)(=O)NC4(C)CC4)ccc32)s1
5.96 |  |  | Cn1c(=O)n(CC#N)c(=O)c2cc(S(=O)(=O)NC3(C)CC3)ccc21
6.07 |  |  | COc1cccc(Cn2c(=O)n(C)c(=O)c3cc(S(=O)(=O)NC4(C)CC4)ccc32)c1
6.33 |  |  | Cc1cc(Cn2c(=O)c3cc(S(=O)(=O)NC4(C)CC4)ccc3n(C)c2=O)on1

From ChEMBL document CHEMBL4261639, “Cell-Active Small Molecule Inhibitors of the DNA-Damage Repair Enzyme Poly(ADP-ribose) Glycohydrolase (PARG): Discovery and Optimization of Orally Bioavailable Quinazolinedione Sulfonamides” (J Med Chem, 2018)
